Measurements of several laboratories.
Each line is one published result; the experiments were not run side by side.
Target: cAMP-dependent protein kinase catalytic subunit alpha (PRKACA, Homo sapiens, UniProt P17612)

Structure (SMILES)	effect on	method	tested at	remaining binding [%]
O=C(O)c1cc(-c2ccc(C3CCNCC3)cc2)c2ccc(-c3ccc(C(F)(F)F)cc3)cc2c1	cell-free assay	competition with immobilised ligand	1 µM	100
O=C(NCCCN1CCOCC1)c1ccc(Nc2nccc(-c3cc4ccccc4s3)n2)cc1	binding	competition with immobilised ligand	1 µM	95
COc1ncc2cc3ccccc3nc2c1C#N	cell-free assay	competition with immobilised ligand	5 µM	100
CC(C)(C)c1ccc(-c2nc(CBr)nn2-c2cccc(O)c2)cc1	cell-free assay	competition with immobilised ligand	10 µM	86
O=C(N[C@H]1CCCCC/C=C\C2C[C@@]2(C(=O)O)NC(=O)[C@@H]2C[C@@H](Oc3ccncc3)CN2C1=O)OC1CCCC1 (stereo partly drawn)	cell-free assay	competition with immobilised ligand	1 µM	92
O=C(c1ccc(Nc2nccc(-c3cc4ccccc4s3)n2)cc1)N1CCC(N2CCCC2)CC1	binding	competition with immobilised ligand	1 µM	100
CN(C)c1nccc(-c2cnc3ncccn23)n1	binding	–	1 µM	83
CS(=O)(=O)N1CCCC(NC(=O)[C@H](CCC2CCCCC2)NC(=O)c2ccc(CNc3ncnc4c3nnn4-c3ccccc3)cc2)C1 (stereo partly drawn)	cell-free assay	competition with immobilised ligand	0.1 µM	100
CCN1CCN(Cc2ccc(C(=O)Nc3ccc(C)c(Oc4ccc5c(c4)CC(=O)N5)c3)cc2C(F)(F)F)CC1	binding	competition with immobilised ligand	1 µM	100
CN(C)c1ncc(F)c(-c2cnn3ncccc23)n1	binding	–	1 µM	86
Nc1ncc2c(n1)-c1c([nH]c3ccc(C#CC4CC4)cc13)CCCC2	binding	competition with immobilised ligand	1 µM	86
C[C@@H]1CCN(c2nccc(-c3cnn4ncccc34)n2)C1	binding	–	1 µM	100
O=C(Nc1ccc(Oc2ccc(F)cc2)cc1)N1CCc2ncccc2[C@H]1c1ccc(F)cc1	cell-free assay	competition with immobilised ligand	1 µM	95
COc1cnc(Nc2cccc(S(N)(=O)=O)c2)nc1N1CCN(c2ccccc2)CC1	binding	competition with immobilised ligand	1 µM	100
Nc1cnc(N2CCc3cc(S(=O)(=O)Nc4c(F)cc(Cl)cc4F)cc(N4CCCC4=O)c32)nc1	cell-free assay	competition with immobilised ligand	1 µM	100
O=C(c1ccc(Nc2ncc(Cl)c(-c3ccc(Cl)s3)n2)cc1)N1CCC(N2CCCC2)CC1	binding	competition with immobilised ligand	1 µM	97
O=C(NCC1CCOCC1)c1n[nH]cc1NC(=O)c1c(F)cccc1F	binding	competition with immobilised ligand	1 µM	100
CNC(=O)[C@@H]1CC[C@@H](n2c(-c3ccc4cnccc4c3)nc3ccc(C(=O)NCc4cccc(C(N)=O)c4)cc32)C1	binding	competition with immobilised ligand	1 µM	100
C[C@@H]1CN(c2ccc3ncc(-c4ccc5[nH]nc(C6CC6)c5c4)n3n2)C[C@H](C)O1	binding	competition with immobilised ligand	50 nM	88
Cc1c(NC(=O)c2cc(C(N)=O)nc3cc(F)ccc23)c(C(F)(F)F)nn1Cc1ccc(C#N)cc1	cell-free assay	competition with immobilised ligand	1 µM	78
CC1CCCN1c1nccc(-c2cnn3ncccc23)n1 (stereo not drawn)	binding	–	1 µM	100
